Here are results for seven molecules from article PMC4486003 (Biomaterials, 2015).

Assay [1] concerns the target T1, fibrin polymerization (Homo sapiens, UniProt P02671+P02675+P02679).
T1 sequence (P02675 45-491 limits assumed): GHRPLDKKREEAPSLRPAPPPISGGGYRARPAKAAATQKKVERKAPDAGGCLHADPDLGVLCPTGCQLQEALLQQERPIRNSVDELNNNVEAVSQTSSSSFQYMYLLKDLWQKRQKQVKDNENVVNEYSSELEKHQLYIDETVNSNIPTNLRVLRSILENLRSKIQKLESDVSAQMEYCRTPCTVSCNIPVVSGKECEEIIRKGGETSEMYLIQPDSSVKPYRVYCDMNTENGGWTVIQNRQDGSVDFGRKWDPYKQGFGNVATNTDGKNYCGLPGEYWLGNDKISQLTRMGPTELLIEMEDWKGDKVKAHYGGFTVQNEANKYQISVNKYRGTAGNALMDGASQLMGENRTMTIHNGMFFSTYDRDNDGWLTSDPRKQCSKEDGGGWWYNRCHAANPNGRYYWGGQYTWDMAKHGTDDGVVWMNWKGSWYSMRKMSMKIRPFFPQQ
T1 sequence (P02679 27-433 partner limits assumed): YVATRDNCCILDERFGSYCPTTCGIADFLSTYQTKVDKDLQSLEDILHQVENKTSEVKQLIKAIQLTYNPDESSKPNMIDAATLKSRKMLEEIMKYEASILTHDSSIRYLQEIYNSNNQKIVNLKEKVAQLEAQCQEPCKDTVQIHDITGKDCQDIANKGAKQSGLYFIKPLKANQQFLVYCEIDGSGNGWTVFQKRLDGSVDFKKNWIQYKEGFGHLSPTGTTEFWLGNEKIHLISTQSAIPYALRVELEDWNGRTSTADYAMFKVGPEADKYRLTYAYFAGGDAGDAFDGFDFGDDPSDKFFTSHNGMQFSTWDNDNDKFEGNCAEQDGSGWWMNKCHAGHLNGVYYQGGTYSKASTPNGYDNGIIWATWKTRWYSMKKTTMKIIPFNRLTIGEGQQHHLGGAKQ
T1 sequence (P02671 36-866 partner limits assumed): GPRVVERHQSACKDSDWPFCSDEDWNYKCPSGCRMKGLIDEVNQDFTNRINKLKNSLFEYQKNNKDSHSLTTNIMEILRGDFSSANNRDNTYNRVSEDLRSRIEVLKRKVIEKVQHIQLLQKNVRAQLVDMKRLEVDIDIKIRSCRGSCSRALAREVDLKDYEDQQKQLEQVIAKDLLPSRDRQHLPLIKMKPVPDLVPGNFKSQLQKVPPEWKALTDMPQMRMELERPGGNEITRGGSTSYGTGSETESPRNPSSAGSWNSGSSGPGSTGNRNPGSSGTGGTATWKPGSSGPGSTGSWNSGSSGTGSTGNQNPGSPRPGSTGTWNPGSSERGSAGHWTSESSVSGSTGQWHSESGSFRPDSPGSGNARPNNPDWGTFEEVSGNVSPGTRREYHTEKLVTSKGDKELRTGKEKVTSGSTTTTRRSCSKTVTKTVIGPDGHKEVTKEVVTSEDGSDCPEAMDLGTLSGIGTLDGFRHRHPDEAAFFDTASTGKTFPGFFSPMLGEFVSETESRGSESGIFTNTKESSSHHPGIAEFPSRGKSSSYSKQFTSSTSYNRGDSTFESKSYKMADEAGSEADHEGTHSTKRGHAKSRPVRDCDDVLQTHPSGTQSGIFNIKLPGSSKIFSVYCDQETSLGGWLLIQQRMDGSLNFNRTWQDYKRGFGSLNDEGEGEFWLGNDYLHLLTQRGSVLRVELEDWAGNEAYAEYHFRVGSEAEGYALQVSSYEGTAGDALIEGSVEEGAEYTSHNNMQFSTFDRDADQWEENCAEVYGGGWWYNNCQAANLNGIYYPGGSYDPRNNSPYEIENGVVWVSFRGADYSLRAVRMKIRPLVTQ
Briefly: Percent clottable protein. It counts as biochemical. The following applies: from percent clottability. Summed up:
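Test compound at final 1, 0.25 or 0.1 mM was added to clots at pH 7.4 (25 mM HEPES, 150 mM NaCl) with final fibrinogen 1 mg/mL, thrombin 0.25 U/mL and CaCl₂ 5 mM. A350 was read every minute for 1 h. Clot liquor was then assayed for total protein (Quant-it). Percent clottable protein was computed against fibrinogen-only, no-thrombin samples.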

Assay [2] deals with fibrin polymerization. The following applies: high concentrations; ref [15]; cited from earlier work.
Assay [3] has as its system fibrin network. The following applies: cited from earlier work.
Assay [4] relates to hole B. The following applies: knob B mimic derived from chicken; ref [19], [20]; cited from earlier work.
The target in assay [5] is T2, fibrinogen Fragment D (Homo sapiens, UniProt P02671+P02675+P02679).
T2 sequence (P02675 164-491 limits assumed): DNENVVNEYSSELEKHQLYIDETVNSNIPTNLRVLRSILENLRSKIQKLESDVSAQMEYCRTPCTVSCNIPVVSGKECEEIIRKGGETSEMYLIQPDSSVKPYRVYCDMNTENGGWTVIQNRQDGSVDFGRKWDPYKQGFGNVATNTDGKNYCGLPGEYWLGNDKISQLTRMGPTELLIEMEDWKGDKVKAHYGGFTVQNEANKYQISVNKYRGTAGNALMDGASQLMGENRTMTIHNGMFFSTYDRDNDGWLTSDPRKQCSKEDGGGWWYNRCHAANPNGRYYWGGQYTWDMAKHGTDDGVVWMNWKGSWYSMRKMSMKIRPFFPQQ
T2 sequence (P02679 89-432 partner limits assumed): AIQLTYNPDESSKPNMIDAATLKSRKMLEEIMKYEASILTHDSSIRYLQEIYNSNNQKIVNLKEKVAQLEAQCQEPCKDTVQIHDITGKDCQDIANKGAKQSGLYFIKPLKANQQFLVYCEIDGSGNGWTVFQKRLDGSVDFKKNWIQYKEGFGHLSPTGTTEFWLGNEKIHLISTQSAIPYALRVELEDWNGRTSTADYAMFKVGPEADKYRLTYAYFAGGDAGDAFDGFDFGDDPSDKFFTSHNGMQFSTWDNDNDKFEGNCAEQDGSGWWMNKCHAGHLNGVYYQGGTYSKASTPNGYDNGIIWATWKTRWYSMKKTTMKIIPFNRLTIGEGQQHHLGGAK
T2 sequence (P02671 124-225 partner limits assumed): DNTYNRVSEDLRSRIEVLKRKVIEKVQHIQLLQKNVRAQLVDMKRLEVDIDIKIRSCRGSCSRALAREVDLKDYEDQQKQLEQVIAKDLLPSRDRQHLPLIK
Kind of assay: Surface plasmon resonance. In kind it is binding. The following applies: SPR; concentrations 5 μM to 1.5 mM. Summed up: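 Fragment D came from human fibrinogen (2 mg/mL) digested overnight at room temperature with plasmin (0.1 U/mL), then isolated on GPRPAA beads. It was covalently coupled to self-assembled-monolayer gold chips to about 1500 RU in 3 flow cells, with 1 reference cell. Test compound was run at five concentrations (5 μM–1.5 mM) in duplicate: 25 μL/min for 4 min, then 5 min dissociation. Kinetic models were fitted and judged by residuals.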
On the technique in general: Surface plasmon resonance follows binding to a sensor surface in real time, without labels.

Assay [6] relates to single fibrin fibers. Kind of assay: Single fibrin fiber breaking strain/extensibility. Set-up: species or system human. The following applies: for average single fiber breaking strain: percentage of original fiber length, 305 nm/s. Summed up:
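Fibrinogen and test compound were preincubated at 37°C for 15 min at pH 7.4 (140 mM NaCl, 10 mM HEPES, 5 mM CaCl₂); test compound finals were 1 mM, 250 μM and 100 μM. Thrombin and FXIII were added (finals: fibrinogen 3.2 μM, 0.3 NIH u/ml, 9.00 Loewy u/ml). Clots formed 75 min on striated substrates and were bead-labelled. An AFM tip stretched single fibers at 305 nm/s until rupture. Strain = (L′−L_initial)/L_initial, given as % of original length.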

The target in assay [7] is human fibrinogen Fragment D (human). Briefly: SPR.
Setting [8] is: 1:1 molar ratio fibrinogen:knob mimic, ref [11].

GPSPFPAC: in assay [1] (all concentrations tested), the “effect on polymerization (in words)” value was “not significantly affected”.
Regarding Gly-Pro-Arg-Pro [GPRP], the fibrin polymerization entry in assay [2] was “polymerization is inhibited”.
Consider GHRPY [reference compound], for which the “network structure and fibrinolysis” value in assay [3] (bovine knob B mimic, ref [18], [21]) is “altered network structure and delayed fibrinolysis”.
With AHRP, in assay [4], the binding specificity entry is on record as “only bind to hole B”.
As to AHRPYAAC-PEG, the “complex modulus (G*)” value in assay [3] (setting [8]) is listed as “increased the complex modulus”. For the same molecule, in assay [3] (setting [8]), the susceptibility to degradation entry is “decreased susceptibility to degradation”. The “binding to fragment D (in words)” value in assay [5] was “at a minimum, micromolar concentrations of PEGylated knob B peptides are required to observe binding to fibrinogen”. Also, the “average single fiber breaking strain” value was determined as 171% in assay [6] (100 μM), 164% in assay [6] (250 μM) and 202% in assay [6] (1 mM). The “increase of average breaking strain vs unmodified fibrin fibers” value in assay [6] (1 mM, stretched at 305 nm/s) was 20%. Moreover, the “fiber extensibility (in words)” value in assay [6] (concentrations above its Kd) is reported as “increase extensibility of fibers”; in assay [6] (concentrations near its Kd), “decreases the extensibility of fibers”.
Regarding GPSPFPAC-PEG, the “inhibition of polymerization (in words)” value in assay [1] (1 mM) was “significantly inhibited”.

B1: PEGylated knob B peptide AHRPYAAC-PEG (peptide)
peptide: AHRPYAAC
modifications: not fully specified; 5 kDa maleimide-PEG conjugated to the cysteine-terminated peptide
B1 showed a Kd1 (2-site model, higher-affinity site, assumed knob B:hole b) in assay [7] of 57 µM.
